Scp1 inh: Scp-1 (human) phosphatase inhibition; Q9GZU7; Recombinant Scp1, phosphopeptide, malachite green phosphate absorbance; inhibition, % at 20 µM; 340,000 compounds, 0.88% hits;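 active means inhibition above about 50% at 20 µM, limit read from the data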;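 further: plate controls were DMSO wells with enzyme for no effect and wells lacking enzyme for full effect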
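System: SCP-1 catalytic domain; Reagent: Phospho 17-mer peptide substrate; Doses: one concentration, 20 µM, with 1.0% DMSO; Incubation: 45 min room-temperature reaction, 5 min colour, 30 min stabiliser; Signal: Phosphate-binding colour reagent, absorbance read at 630 nm.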
DNMT1 inh: blocks human DNA methyltransferase DNMT1; P26358; 360,000 compounds, 0.83% hits; DNMT1 molecular beacon, Hinp1I cleavage, fluorescence; AID 588458; inhibition (reported as % activation of signal), % at 10 µM; in the data active means inhibition above about 50%
Target sequence (P26358 504-1616 limits assumed): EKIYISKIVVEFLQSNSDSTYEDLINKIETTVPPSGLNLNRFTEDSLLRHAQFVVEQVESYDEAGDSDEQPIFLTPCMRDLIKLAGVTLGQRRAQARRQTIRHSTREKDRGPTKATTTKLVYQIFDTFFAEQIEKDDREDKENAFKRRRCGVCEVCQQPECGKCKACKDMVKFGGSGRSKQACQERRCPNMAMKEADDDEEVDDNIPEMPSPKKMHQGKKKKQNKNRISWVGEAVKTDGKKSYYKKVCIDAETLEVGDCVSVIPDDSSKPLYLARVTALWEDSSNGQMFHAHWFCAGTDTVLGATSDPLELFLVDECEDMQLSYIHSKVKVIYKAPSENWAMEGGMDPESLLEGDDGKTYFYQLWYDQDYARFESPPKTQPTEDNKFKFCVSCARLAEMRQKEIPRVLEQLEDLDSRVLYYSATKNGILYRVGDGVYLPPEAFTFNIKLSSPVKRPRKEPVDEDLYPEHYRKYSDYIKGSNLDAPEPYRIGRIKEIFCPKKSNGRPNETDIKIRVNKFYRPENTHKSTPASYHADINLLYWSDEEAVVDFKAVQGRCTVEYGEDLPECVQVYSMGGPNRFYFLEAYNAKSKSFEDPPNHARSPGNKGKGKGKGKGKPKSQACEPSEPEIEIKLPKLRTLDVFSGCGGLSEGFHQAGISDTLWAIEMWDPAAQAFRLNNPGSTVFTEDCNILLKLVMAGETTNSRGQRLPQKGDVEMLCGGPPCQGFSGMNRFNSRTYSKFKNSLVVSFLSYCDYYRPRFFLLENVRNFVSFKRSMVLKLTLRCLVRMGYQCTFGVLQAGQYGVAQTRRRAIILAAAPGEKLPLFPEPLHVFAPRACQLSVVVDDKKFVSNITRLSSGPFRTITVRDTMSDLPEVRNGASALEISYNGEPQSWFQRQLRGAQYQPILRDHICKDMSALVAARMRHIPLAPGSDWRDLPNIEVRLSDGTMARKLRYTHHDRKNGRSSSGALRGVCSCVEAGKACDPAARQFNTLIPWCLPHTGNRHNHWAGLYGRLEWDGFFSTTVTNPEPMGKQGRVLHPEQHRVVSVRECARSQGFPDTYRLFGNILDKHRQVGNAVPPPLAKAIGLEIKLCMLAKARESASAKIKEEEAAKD
GRK2 inh: inhibitors of human GRK2 displacing RNA aptamer | P25098 | bead flow cytometry, FAM-aptamer displacement from GRK2 | inhibition of aptamer binding, % at 10 µM | 330,000 compounds, 0.59% hits;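 active means inhibition of aptamer binding above 40%, roughly 3 SD of noise, on plates passing a quality check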;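 further: median bead fluorescence of bound FAM aptamer so fluorescent compounds give negative values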
SUMO1-SIM PPI: modulators of human SUMO1-mediated protein-protein interactions; P63165; AID 602429; inhibition, % at 20 µM; 360,000 compounds, 0.33% hits; SUMO1 binding to a labelled peptide, TR-FRET, 1 h; in the data active means inhibition above about 37%
LMPTP block: blocks human LMPTP phosphatase; P24666; recombinant LMPTP-A, OMFP fluorogenic substrate, fluorescence intensity; inhibition, % at 20 µM; 360,000 compounds, 0.22% hits;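 active means compounds that cut the enzyme signal by at least half of the control window in the single-dose screen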;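 further: plate controls were DMSO wells with enzyme plus substrate for no effect and substrate without enzyme for full effect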
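Material: LMPTP-A; amount: 0.625 nM enzyme; doses: single 20 µM dose; times: reaction 50 min, room temperature, dark; technique: fluorescence intensity of OMFP turnover product; benchmarks: no-enzyme and uninhibited controls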
STEP block: inhibitors of human striatal-enriched phosphatase STEP; P54829; recombinant STEP, OMFP fluorogenic substrate, fluorescence; inhibition, % at 20 µM; 360,000 compounds, 0.25% hits; AID 588621;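 active means inhibition at 20 µM, scaled per plate between control wells, above about 37%, limit read from the data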;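 further: 0% = DMSO with enzyme and substrate and 100% = substrate only without enzyme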
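material = STEP tyrosine phosphatase | reagent = fluorogenic phosphatase substrate OMFP at 25 µM final | doses = single compound dose of 20 µM, 1% DMSO final | schedule = 20 min reaction, room temperature, in the dark | measured by = fluorescence, 480/540 nm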
Scp1 confirm: confirmation of human Scp-1 phosphatase inhibitors | inhibition, % at 20 µM | 2,500 compounds, 61% hits | shares compounds with Scp1 inh | AID 540281 | recombinant SCP-1 catalytic domain, phosphate release, malachite green absorbance;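 further: plate controls were DMSO with enzyme for no effect and buffer wells lacking enzyme for full effect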
MG interference: interferes with malachite green readout, flagging false Scp-1 hits. 2,500 tested, under 10 active. apparent inhibition (interference), % at 20 µM. shares compounds with Scp1 inh. Colorimetric interference counterscreen, malachite green absorbance 630 nm;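 further: compounds added after enzyme reaction finished so only phosphate colour detection is probed; plate controls were DMSO wells with completed Scp-1 reaction for no effect and substrate wells lacking enzyme for full effect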
Scp-1 Tm shift: validation of human Scp-1 inhibitors by thermal shift binding | shares compounds with Scp1 inh | Recombinant SCP1, Sypro Orange thermal shift Tm | thermal shift relative to vanadate control, % at 40 µM | 1,500 compounds, 25% hits | AID 540329;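 active means substances whose mean melting-temperature shift, as a percentage of the reference inhibitor's shift, reaches about 5.3%, limit read from the data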;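 further: 0% = Tm of DMSO wells and 100% = Tm with sodium orthovanadate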
* marks the source's active call; other numbers are inactive results; nt = no result shown. Hits are enriched below; roughly 2.2% of the tested compounds scored in any of these assays.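 How the source made its calls, unless noted: active means inhibition of at least 30% at 20 µM; inactive means the rest.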

SMILES	Scp1 inh	DNMT1 inh	GRK2 inh	SUMO1-SIM PPI	LMPTP block	STEP block	Scp1 confirm	MG interference	others
CCOC(=O)C1=C[C@@H](C2CCCCC2)N(S(=O)(=O)c2ccc([N+](=O)[O-])cc2)[C@H]1c1ccccc1	nt	0.6	nt	2.1	1.1	2.5	nt	nt
O=C(O)c1ccc(-n2cc(-c3cc4ccccc4oc3=O)[nH]c2=S)cc1	84.1*	-1.6	nt	-3.1	3.3	9.6	61.1*	-10.9	Scp-1 Tm shift=1.3
CC1NC(=O)NC1CCCCC(=O)O (stereo not drawn)	-2.6	6.1	2.0	3.3	-1.5	0.3	nt	nt
COc1ccc2c(c1)C(=O)C1(CC2)OC1c1cccnc1 (stereo not drawn)	nt	-5.9	nt	-8.9	-0.5	-2.5	nt	nt
O=C(CSc1ccsc1[N+](=O)[O-])NCc1ccco1	56.7*	29.0	0.0	-10.2	3.6	4.7	61.1*	-15.6	Scp-1 Tm shift=4.9
CC(=O)N1CCC(C(=O)N2c3ccccc3N=C(c3ccc4c(c3)OCO4)C2C(=O)Nc2c(C)cccc2C)CC1 (stereo not drawn)	nt	nt	nt	-19.9	-0.5	nt	nt	nt
O=S1(=O)C[C@H](N2CCCC2)[C@@H](COCc2ccccc2)N1	nt	7.7	nt	8.6	-2.1	-2.7	nt	nt
CCOc1ccccc1-c1nc2c(s1)CCc1onc(-c3ccc(OC)cc3)c1-2	80.8*	-1.0	7.0	9.2	2.8	-0.5	-20.9	-23.6
COc1cc(/C=C2/C(=O)NN(c3ccc(C)c(Cl)c3)C2=O)cc([N+](=O)[O-])c1O	61.3*	39.3	4.0	-0.8	2.1	85.7*	73.7*	-14.8	Scp-1 Tm shift=568.6*
O=C(c1cc(S(=O)(=O)N2CCOCC2)ccc1F)N(Cc1nnc(-c2ccccc2Cl)o1)C1CC1	54.8*	1.9	1.0	-0.5	-0.5	2.2	-14.5	-15.6
CCOC(=O)c1ccc(/C=C2/C=C(c3ccccc3)N(c3ccc(Cl)c(C(=O)O)c3)C2=O)cc1	51.9*	35.3	1.0	27.3	0.8	-3.1	72.4*	-13.1	Scp-1 Tm shift=-6.5
CN(C)c1ccc(/C=N/NC(=O)c2cc(-c3ccc4c(c3)OCO4)n[nH]2)cc1	-14.2	0.3	0.0	6.8	21.4	12.9	nt	nt
O=C1CC(=O)N2N=C(c3ccc([N+](=O)[O-])cc3)SC2=N1	69.0*	24.1	3.0	5.1	7.1	3.4	67.9*	-6.2	Scp-1 Tm shift=6.2*
CCC(Oc1ccccc1)C(=O)Nc1nc2c(s1)C(=O)CC(C)(C)C2 (stereo not drawn)	-8.1	1.1	1.0	-4.8	0.2	1.4	-9.0	-10.1
COc1ccc(N2CC(O)=C(c3nc(-c4ccccc4)cs3)C2=N)cc1	-0.8	5.0	3.0	-5.6	2.9	0.9	nt	nt
CC(=O)c1ccc(S(=O)(=O)N2Cc3ccccc3CC2C(=O)O)cc1 (stereo not drawn)	82.2*	37.1	0.0	17.0	-0.4	7.7	63.9*	-15.8	Scp-1 Tm shift=-0.5
Clc1ccc(Sc2ccc(/C=N/n3cnnc3)o2)cc1	11.9	0.4	0.0	-12.1	1.7	0.0	nt	nt
CCCCCCCCCc1conc1C(=O)/C=C/c1ccco1	nt	nt	nt	12.4	3.2	nt	nt	nt
O=C(N/N=C/c1ccc([N+](=O)[O-])o1)C(=O)Nc1ccc(C(=O)O)cc1	9.0	-3.1	5.0	-24.3	3.7	0.9	nt	nt
COc1cc(OC)nc(Nc2nc(CN)cs2)n1	nt	0.5	nt	0.8	-0.1	3.7	nt	nt
O=C1/C(=C/c2cccs2)SC(=S)N1NS(=O)(=O)c1ccccc1	-4.1	2.5	3.0	-12.3	0.3	3.2	nt	nt
COC(=O)[C@H](Cc1ccccc1)NC(=O)Cn1cnc(C(=O)Nc2ccc(C)c(C)c2)n1	-4.0	0.4	0.0	5.5	-0.4	-2.2	nt	nt
CC(C)c1ccc(/C=C2\SC(=O)N(CC(=O)NC3C=CS(=O)(=O)C3)C2=O)cc1 (stereo not drawn)	56.6*	37.0	0.0	-9.2	11.1	15.5	53.5*	-6.8	Scp-1 Tm shift=-4.5
O=C1NC[C@@H](CCCCN2C[C@H](Cc3ccc(O)cc3)N(CCc3ccccc3)C(=O)C2=O)N(CC2CCCCC2)C1=O	nt	nt	nt	-1.1	-1.5	nt	nt	nt
COc1ccc(NC(=O)CN(C)S(=O)(=O)c2ccc3c(c2)n(C)c(=O)c(=O)n3C)cc1	-3.5	1.3	0.0	-4.6	-0.6	-1.7	nt	nt
SMILES	Scp1 inh	DNMT1 inh	GRK2 inh	SUMO1-SIM PPI	LMPTP block	STEP block	Scp1 confirm	MG interference	others
COC(=O)[C@]12CCCCC=C1N(CCc1ccc(OC)c(OC)c1)C(=O)[C@H](CC(=O)NCc1cccc(C(F)(F)F)c1)C2	nt	nt	nt	-4.5	1.6	nt	nt	nt
O=c1[nH][nH]c2c1C(c1ccc(Cl)c(Cl)c1)OC(CCc1ccccc1)C2 (stereo not drawn)	nt	nt	nt	5.2	2.4	nt	nt	nt
COC(=O)c1ccccc1NC(=O)CSc1nc(N)cc(=O)[nH]1	56.7*	47.4	27.0	6.4	1.5	2.8	34.5*	-17.0	Scp-1 Tm shift=-0.2
O=C(NCc1ccccc1)c1cc(C2CCCN(C(=O)C3CCCCC3)C2)on1 (stereo not drawn)	nt	-0.8	nt	5.3	-0.2	2.2	nt	nt
Cc1[nH]n(-c2ccccc2)c(=O)c1/C=N/NC(=O)c1cccc([N+](=O)[O-])c1	-3.4	-9.4	0.0	-13.4	-0.4	0.3	nt	nt
CCOc1ccccc1C(=O)Nc1cccc(-c2ccc(N3CCOCC3)nn2)c1	3.1	-2.5	0.0	3.3	0.9	2.7	nt	nt
COc1cc(-c2cc(C(=O)Nc3c(Cl)cc(Cl)cc3Cl)c3ccccc3n2)cc(OC)c1OC	-0.2	-5.7	0.0	12.0	1.7	3.8	nt	nt
CCOc1cc(S(=O)(=O)Nc2cc(C)cc(C)c2)ccc1Cl	66.3*	-13.8	6.0	0.7	3.0	1.7	-21.9	-16.1
COc1ccccc1NC(=O)c1coc(=O)c(Br)c1	65.6*	15.1	0.0	0.5	8.2	3.9	8.2	-5.7
O=c1cc(O)n(C2CCCCCC2)c(=O)[nH]1	-0.9	-5.6	4.0	2.9	0.6	0.0	nt	nt
